Assay results taken from ChEMBL document CHEMBL4428077, “Synthesis and Biological Evaluation of N-((1-(4-(Sulfonyl)piperazin-1-yl)cycloalkyl)methyl)benzamide Inhibitors of Glycine Transporter-1” (J Med Chem, 2016).
The source made the active and inactive calls. The calls are words filed in the database; no cut-off is given here.

How the values were obtained:
[1] = Drug level in Sprague-Dawley rat plasma at 30 mg/kg, po measured 2 hrs post dose by LC-MS/MS analysis; type: ADME, organism-based
Outline: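 Drug-naive Sprague−Dawley rats (n = 4−5/group) were dosed orally once in 5% Solutol plus 20% Captisol in 25 mM PBS, pH 2, and euthanized 2 h later by CO₂. CSF was drawn from the cisterna magna. Drug was measured in CSF, brain and plasma; data as mean ± SEM.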

[2] = Drug level in Sprague-Dawley rat CSF at 1 mg/kg, po qd for 5 days measured 2 hrs post last dose by LC-MS/MS analysis; type: ADME, organism-based, Cerebrospinal fluid; conditions: read-out: Drug uptake
Outline: (§1)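 Drug-naive Sprague−Dawley rats (n = 5/group) were dosed orally once daily for 5 days in 5% Solutol plus 20% Captisol in 25 mM PBS, pH 2, and sacrificed 2 h after the last dose. Drug was measured in CSF, brain and plasma; mean ± SEM.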

Rattus norvegicus [3] = experiment: In vivo inhibition of glycine transporter-1 in Sprague-Dawley rat assessed as CSF glycine level at 10 mg/kg, po qd for 5 days measured 2 hrs post last dose by LC-MS/MS analysis relative to control; type: functional; set-up: scale not given: the % may be the effect or the level left
Outline: (§2)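 Drug-naive Sprague-Dawley rats, n = 5 per group, dosed orally once daily for 5 days with vehicle or 1.6, 4.8 or 16.1 μmol/kg. Vehicle was 5% Solutol / 20% Captisol in 25 mM PBS, pH 2. Killed 2 h or 48 h after the last dose. CSF glycine was expressed as % of vehicle control (vehicle 2 h post last dose), mean ± SEM. Two-way ANOVA with Tukey test.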

Rattus norvegicus [4] = experiment: In vivo inhibition of glycine transporter-1 in Sprague-Dawley rat assessed as increase in CSF glycine level at 1 to 10 mg/kg, po qd for 5 days; type: functional, organism-based; outline: as §2
[5] = Drug level in Sprague-Dawley rat brain at 3 mg/kg, po qd for 5 days measured 2 hrs post last dose by LC-MS/MS analysis; type: ADME, organism-based; conditions: read-out: Drug uptake; outline: as §1
[6] = Drug level in cynomolgus monkey CSF at 10 mg/kg, po measured at 4 hrs post dose by LC-MS/MS analysis; type: ADME, organism-based, Macaca fascicularis, Cerebrospinal fluid; conditions: read-out: Drug uptake
Outline: (§3)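 Cynomolgus monkeys (n = 3/group) fitted with subcutaneous CSF ports were dosed orally at 0.4−15.7 μmol/kg in 5% Solutol plus 20% Captisol in 25 mM PBS, pH 2. CSF (about 0.30 mL) and blood were sampled predose and at 0.5, 1, 2, 3, 4, 8, 12 and 24 h. Quantitation limit 1.0 ng/mL; mean ± SD.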

[7] = Ratio of drug level in Sprague-Dawley rat brain to plasma at 3 to 10 mg/kg, po measured 2 hrs post dose by LC-MS/MS analysis; type: ADME, organism-based; conditions: read-out: BPR
Outline: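 Drug-naive male Sprague–Dawley rats (n = 4–5/group) were dosed orally in 5% Solutol/10% Captisol in 25 mM PBS, pH 2, and euthanized by CO2 2 h post-dose. CSF (50–100 μL) was taken from the cisterna magna, and brain and plasma were collected; drug was measured in each matrix. Quantitation limit 1.0 ng/mL.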

[8] = Drug level in cynomolgus monkey plasma at 10 mg/kg, po measured at 4 hrs post dose by LC-MS/MS analysis; type: ADME, organism-based, Macaca fascicularis
[9] = Intrinsic clearance in rat; type: ADME
[10] = AUClast in Sprague-Dawley rat plasma at 10 mg/kg, po or 2 mg/kg, iv administered as single dose measured up to 24 hrs post dose by LC-MS/MS analysis; type: ADME, organism-based
Outline: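 Single-dose PK in drug-naive adult male Sprague−Dawley rats, n = 3 per group: 3.1 μmol/kg IV in 5% DMSO/10% Solutol in saline (5 mL/kg), or 15.7 μmol/kg PO in 5% Solutol/10% Captisol in 25 mM PBS, pH adjusted to 2 with HCl. Plasma parameters reported as mean ± SD.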

[11] = Drug level in po dosed Sprague-Dawley rat brain measured 2 hrs post dose by LC-MS/MS analysis; type: ADME, organism-based; conditions: in vivo
Cynomolgus monkey = experiment: In vivo inhibition of glycine transporter-1 in cynomolgus monkey assessed as CSF glycine level at 10 mg/kg, po measured up to 24 hrs post dose by LC-MS/MS analysis relative to control; type: functional, Macaca fascicularis; set-up: scale not given: the % may be the effect or the level left
Outline: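 Cynomolgus monkeys, n = 3 per group, given oral doses of 0.4, 1.5, 4.7 or 15.7 μmol/kg. Vehicle was 5% Solutol / 20% Captisol in 25 mM PBS, pH 2. CSF (about 0.30 mL) was drawn through subcutaneous ports with a sterile Huber needle predose and at 0.5, 1, 2, 3, 4, 8, 12 and 24 h. Matched blood was taken at each time. Mean ± SD.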

[12] = Drug level in cynomolgus monkey CSF at 0.3 to 3 mg/kg, po measured up to 24 hrs post dose by LC-MS/MS analysis; type: ADME, organism-based, Macaca fascicularis, Cerebrospinal fluid; conditions: in vivo, BLD = below limit of detection; outline: as §3
[13] = Oral bioavailability in cynomolgus monkey at 5 mg/kg measured up to 24 hrs post dose by LC-MS/MS analysis; type: ADME, organism-based, Macaca fascicularis; conditions: in vivo
Outline: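 Three female cynomolgus monkeys per group; single oral dose of 7.8 μmol/kg in 5% Solutol in 20% Captisol, 25 mM PBS, pH 2 (5 mL/kg), with a separate IV arm at 1.5 μmol/kg in 5% DMSO/10% Solutol in saline, pH 6.5 (2 mL/kg). F = (AUC_INFpo × Dose_iv)/(AUC_INFiv × Dose_po); mean ± SD.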

[14] = Drug level in cynomolgus monkey plasma at 10 mg/kg, po measured at 24 hrs post dose by LC-MS/MS analysis; type: ADME, organism-based, Macaca fascicularis
[15] = Tmax in Sprague-Dawley rat plasma at 10 mg/kg, po administered as single dose by LC-MS/MS analysis; type: ADME, organism-based
Outline: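 Groups of three drug-naive adult male Sprague–Dawley rats, single dose: IV 3.1 μmol/kg in 5% DMSO/10% Solutol in saline (5 mL/kg), or PO 15.7 μmol/kg in 5% Solutol/10% Captisol in 25 mM PBS adjusted to pH 2 with HCl. Plasma concentration–time data give the parameters; mean ± SD.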

[16] = Protein binding in human plasma; type: ADME, cell-free; conditions: read-out: PPB (converted)
Cytochrome P450 3A4 = Cytochrome P450 3A4 (Homo sapiens, UniProt P08684); experiment: Inhibition of CYP3A4 (unknown origin); type: ADME
Cytochrome P450 3A4, sequence (P08684 whole entry): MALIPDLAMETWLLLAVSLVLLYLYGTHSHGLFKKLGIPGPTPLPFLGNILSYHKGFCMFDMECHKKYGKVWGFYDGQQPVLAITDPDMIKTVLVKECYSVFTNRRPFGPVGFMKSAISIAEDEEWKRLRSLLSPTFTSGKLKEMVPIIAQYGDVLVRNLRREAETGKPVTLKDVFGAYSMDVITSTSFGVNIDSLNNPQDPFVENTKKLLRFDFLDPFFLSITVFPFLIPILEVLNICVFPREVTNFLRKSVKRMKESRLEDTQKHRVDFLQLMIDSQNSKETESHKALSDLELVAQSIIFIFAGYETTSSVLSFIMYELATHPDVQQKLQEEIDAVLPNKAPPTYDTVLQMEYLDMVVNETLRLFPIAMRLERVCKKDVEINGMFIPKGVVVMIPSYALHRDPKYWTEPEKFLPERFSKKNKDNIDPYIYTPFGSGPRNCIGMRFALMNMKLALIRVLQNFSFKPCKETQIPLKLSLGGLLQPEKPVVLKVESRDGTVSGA

[17] = Drug level in cynomolgus monkey CSF at 10 mg/kg, po measured at 3 hrs post dose by LC-MS/MS analysis; type: ADME, organism-based, Macaca fascicularis, Cerebrospinal fluid; conditions: read-out: Drug uptake; outline: as §3
[18] = Drug level in cynomolgus monkey CSF at 10 mg/kg, po measured at 12 hrs post dose by LC-MS/MS analysis; type: ADME, organism-based, Macaca fascicularis, Cerebrospinal fluid; conditions: read-out: Drug uptake; outline: as §3
[19] = Protein binding in rat plasma; type: ADME, cell-free; conditions: read-out: PPB (converted)
[20] = Drug level in cynomolgus monkey plasma at 3 mg/kg, po measured at 0.5 hr post dose by LC-MS/MS analysis; type: ADME, organism-based, Macaca fascicularis
[21] = Apparent permeability from apical to basolateral side in human Caco2 cells; type: ADME, cell-based; conditions: Caco-2
Outline: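 Caco-2 monolayer permeability measured in both the A-to-B and B-to-A directions and reported as P_app (×10⁻⁶ cm/s).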

`Cl.Cn1cc(S(=O)(=O)N2CCN(C3(CNC(=O)c4ccc(C(F)(F)F)cc4Cl)CCC(F)(F)CC3)CC2)nn1` gave a concentration at 2 h [1] of 490 nM, a concentration at 2 h [2] of 1 nM and an Activity (Rattus norvegicus [3]) of 315%. The inhibition (Rattus norvegicus [4]) was “Active” and the concentration at 2 h [5] was 44.8 nM.

Compound `CC(NC(=O)c1ccc(C(F)(F)F)cc1Cl)C1(N2CCN(S(=O)(=O)c3cn(C)nn3)CC2)CCC(F)(F)CC1.Cl` (single isomer, unassigned; (+)) has a concentration at 4 h [6] of 8.4 ng/mL, a Kp at 2 h [7] of 0.1 to 0.2 and a concentration at 4 h [8] of 224 ng/mL. For the same compound, the CL [9] was 6 microL/ml/min, the AUC(0-t) at 24 h [10] was 1960 ng·h/mL and the Drug uptake [11] was “Dose-dependent effect”. The Activity (Cynomolgus monkey) was >300%, the Drug uptake [12] was “Bld” and the bioavailability [13] was 31%. The concentration at 24 h [14] was 10.3 ng/mL, the Tmax [15] was 2.67 h and the fraction unbound [16] was 0.12. The IC50 (Cytochrome P450 3A4) was > 7.2 µM, the concentration at 3 h [17] was 11.3 ng/mL and the concentration at 12 h [18] was 5 ng/mL. For the same compound, the fraction unbound [19] was 0.13, the concentration at 0.5 h [20] was 1.6 ng/mL and the Papp A→B [21] was 23.9 ×10⁻⁶ cm/s.
